Active and inactive are the calls of the source.
What was measured:
[1] = target: T1, Cannabinoid receptor (Rattus norvegicus) (UniProt Q9QZN9+P20272); assay: Antagonist activity at CB1R/CB2R in Wistar rat brain membranes at 10 uM in presence of JWH-018 after 60 mins by [35S]-GTPgammaS binding assay relative to control; type: functional, cell membranes
Summary of the method: (§1)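 Rat brain membranes (30 µg protein/tube) incubated 60 min at 30 °C with 0.05 nM [35S]GTPγS and ligand at 10^-10–10^-5 M. Buffer: 50 mM Tris-HCl pH 7.4 with 30 µM GDP, 100 mM NaCl, 3 mM MgCl2, 1 mM EGTA. […] Nonspecific binding taken with 10 µM GTPγS; basal set as 100%. Filtration and scintillation counting; n≥3.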

Cannabinoid receptor [2] = target: T2, Cannabinoid receptor (Rattus norvegicus, UniProt Q9QZN9+P20272); assay: Displacement of [3H]JWH-018 from CB1R/CB2R in Wistar rat brain membranes after 60 mins by liquid scintillation analysis; type: cell membranes
[3] = target: T3, Cannabinoid receptor 2 (Rattus norvegicus) (UniProt Q9QZN9); assay: Displacement of [3H]JWH-018 from CB2R in Wistar rat brain membranes at 10 uM after 60 mins by liquid scintillation analysis relative to control; type: cell membranes
T3 sequence (whole entry): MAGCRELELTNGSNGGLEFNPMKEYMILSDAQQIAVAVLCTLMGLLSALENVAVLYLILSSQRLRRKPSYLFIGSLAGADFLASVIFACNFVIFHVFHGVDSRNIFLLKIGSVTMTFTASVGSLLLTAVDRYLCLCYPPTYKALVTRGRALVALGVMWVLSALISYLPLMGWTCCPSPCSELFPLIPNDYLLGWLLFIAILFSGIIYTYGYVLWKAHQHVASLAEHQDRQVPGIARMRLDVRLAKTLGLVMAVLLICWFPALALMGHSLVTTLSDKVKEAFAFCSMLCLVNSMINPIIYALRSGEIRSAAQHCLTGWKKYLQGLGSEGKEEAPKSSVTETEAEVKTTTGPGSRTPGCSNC
Summary of the method: (§2)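 Whole rat brain membranes (cerebellum removed; 0.3–0.5 mg/mL protein) in 50 mM Tris-HCl pH 7.4 with 2.5 mM EGTA, 5 mM MgCl2 and 0.5 mg/mL fatty-acid-free BSA, 30 °C. Kinetics used 0.6 nM [3H]JWH-018: association over 0–90 min, dissociation started with 10 µM JWH-018 after 60 min. Saturation over 0.5–35 nM. Competitors at 10^-11–10^-5 M, 60 min. Nonspecific binding with 10 µM JWH-018. Filtration onto PEI-soaked GF/B filters; n≥3.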

Cannabinoid receptor [4] = target: T2, Cannabinoid receptor; assay: Agonist activity at CB1R/CB2R in Wistar rat brain membranes after 60 mins by [35S]-GTPgammaS binding assay; type: functional, cell membranes; summary of the method: as §1
Rattus norvegicus [5] = organism: Rattus norvegicus; details: Wistar, Brain, Membranes, at 10 µM
[6] = target: T1, Cannabinoid receptor (Rattus norvegicus); assay: (§3) Displacement of [3H]JWH-018 from CB1R/CB2R in Wistar rat brain membranes assessed as dissociation rate constant at 10 uM by liquid scintillation analysis; type: cell membranes; summary of the method: as §2
Cannabinoid receptor [7] = target: T2, Cannabinoid receptor; assay: as §3; type: cell membranes; summary of the method: as §2
[8] = target: T1, Cannabinoid receptor (Rattus norvegicus); assay: Displacement of [3H]JWH-018 from CB1R/CB2R in Wistar rat brain membranes assessed as maximum efficacy at 10 uM by liquid scintillation analysis; type: cell membranes; summary of the method: as §2
[9] = target: T1, Cannabinoid receptor (Rattus norvegicus); assay: Displacement of [3H]JWH-018 from CB1R/CB2R in Wistar rat brain membranes at 10 uM by liquid scintillation analysis relative to control; type: cell membranes; summary of the method: as §2
[10] = Agonist activity at MOR/CB1R/CB2R receptor in Wistar rat brain membranes after 60 mins by [35S]-GTPgammaS binding assay; type: cell membranes
[11] = target: T1, Cannabinoid receptor (Rattus norvegicus); assay: Agonist activity at CB1R/CB2R in Wistar rat brain membranes after 60 mins by [35S]-GTPgammaS binding assay relative to control; type: functional, cell membranes; summary of the method: as §1
Cannabinoid receptor [12] = target: T2, Cannabinoid receptor; type: cell membranes, Wistar, Brain, Membranes
Mu-type opioid receptor [13] = target: T4, Mu-type opioid receptor (Rattus norvegicus, UniProt P33535); assay: Displacement of [3H]DAMGO from MOR in Wistar rat brain membranes after 60 mins by liquid scintillation analysis; type: cell membranes
Cannabinoid receptor [14] = target: T2, Cannabinoid receptor; assay: Displacement of [3H]JWH-018 from CB1R/CB2R in Wistar rat brain membranes assessed as dissociation constant by liquid scintillation analysis; type: cell membranes; summary of the method: as §2
[15] = target: T1, Cannabinoid receptor (Rattus norvegicus); assay: Displacement of [3H]JWH-018 from CB1R/CB2R in Wistar rat brain membranes assessed as pseudo-first order rate constant at 10 uM up to 90 mins by liquid scintillation analysis; type: cell membranes; summary of the method: as §2
Rattus norvegicus [16] = assay: Effect on nociception of the contralateral paw in rat model of sodium iodoacetate-induced osteoarthritis paw withdrawal threshold in late phase at 20 ug administered as intrathecal injection measured after 60 to 90 mins by Von Frey test (reference value: 43 +/- 3.4 g); type: organism-based; details: in vivo, icv_or_intrathecal
[17] = target: Kappa-type opioid receptor (Cavia porcellus, UniProt P41144); type: cell membranes, Brain, Membranes
[18] = target: T1, Cannabinoid receptor (Rattus norvegicus); assay: Displacement of [3H]JWH-018 from CB1R/CB2R in Wistar rat brain membranes assessed as specific binding at 10 uM up to 90 mins by liquid scintillation analysis relative to control; type: cell membranes; summary of the method: as §2
Rattus norvegicus [19] = assay: Antiallodynic activity in sodium iodoacetate-induced rat model of osteoarthritis assessed as increase in maximum effect in early phase at 20 ug administered as intrathecal injection measured up to 45 mins by Von Frey test; type: functional, organism-based
[20] = target: Delta-type opioid receptor (Rattus norvegicus, UniProt P33533); assay: Displacement of [3H]Ile5,6-deltorphin-2 from DOR in Wistar rat brain membranes after 60 mins by liquid scintillation analysis; type: cell membranes
Rattus norvegicus [21] = assay: Effect on nociception of the contralateral paw in rat model of sodium iodoacetate-induced osteoarthritis paw withdrawal threshold in early phase at 20 ug administered as intrathecal injection measured up to 45 mins by Von Frey test (reference value: 44 +/- 2.4 g); type: organism-based; details: in vivo, icv_or_intrathecal, 0.75 h
[22] = target: Cannabinoid receptor 1 (Rattus norvegicus) (UniProt P20272); assay: Agonist activity at CB1R in Wistar rat brain membranes at 10 uM in presence of rimonabant after 60 mins by [35S]-GTPgammaS binding assay relative to control; type: functional, cell membranes; summary of the method: as §1
Cannabinoid receptor 2 = target: T5, Cannabinoid receptor 2 (Rattus norvegicus, UniProt Q9QZN9); assay: Agonist activity at CB2R in Wistar rat brain membranes in presence of AM630 after 60 mins by [35S]-GTPgammaS binding assay; type: functional, cell membranes; summary of the method: as §1
T5 sequence (Q9QZN9 whole entry): T3 sequence (whole entry)

[23] = target: Mu-type opioid receptor (Rattus norvegicus) (UniProt P33535); assay: Agonist activity at MOR in Wistar rat brain membranes at 10 uM in presence of naloxone after 60 mins by [35S]-GTPgammaS binding assay relative to control; type: functional, cell membranes
Summary of the method: (§4)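 Rat brain membranes (30 µg protein/tube) incubated 60 min at 30 °C with 0.05 nM [35S]GTPγS and ligand at 10^-10–10^-5 M. Buffer: 50 mM Tris-HCl pH 7.4 with 30 µM GDP, 100 mM NaCl, 3 mM MgCl2, 1 mM EGTA. Nonspecific binding taken with 10 µM GTPγS; basal set as 100%. Filtration and scintillation counting; n≥3.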

Mu-type opioid receptor [24] = target: T4, Mu-type opioid receptor; assay: Agonist activity at MOR in Wistar rat brain membranes in presence of naloxone after 60 mins by [35S]-GTPgammaS binding assay; type: functional, cell membranes; summary of the method: as §4
Cannabinoid receptor 1 = Cannabinoid receptor 1 (Rattus norvegicus, UniProt P20272); assay: Agonist activity at CB1R in Wistar rat brain membranes in presence of rimonabant after 60 mins by [35S]-GTPgammaS binding assay; type: functional, cell membranes; summary of the method: as §1
Mus musculus = assay: Antinociceptive activity in CD-1 mouse assessed as increase in thermal latency at 10 mg/kg, iv after 15 to 120 mins by hot plate technique; type: functional, organism-based
Summary of the method: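 Male CD-1 mice (25 g) given 10 mg/kg i.v. in 10 mL/kg; vehicle saline with 5% DMSO. Hot plate held at 55.0 °C. Latency to paw lick or jump, cut-off 60 s, read at 15–120 min. Baseline is the mean of three pre-test readings. Data given as %MPE; n=6/group.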

Rattus norvegicus [25] = organism: Rattus norvegicus; assay: Agonist activity at MOR/CB1R/CB2R in Wistar rat brain membranes at 10 uM in presence of naloxone,rimonabant and AM630 after 60 mins by [35S]-GTPgammaS binding assay relative to control; type: cell membranes; summary of the method: as §1
Rattus norvegicus [26] = organism: Rattus norvegicus; assay: Agonist activity at MOR/CB1R/CB2R in Wistar rat brain membranes after 60 mins by [35S]-GTPgammaS binding assay relative to control; type: cell membranes; summary of the method: as §1
[27] = target: T3, Cannabinoid receptor 2 (Rattus norvegicus); assay: Agonist activity at CB2R in Wistar rat brain membranes at 10 uM in presence of AM630 after 60 mins by [35S]-GTPgammaS binding assay relative to control; type: functional, cell membranes; summary of the method: as §1
Rattus norvegicus [28] = assay: Effect on nociception of the contralateral paw in rat model of sodium iodoacetate-induced osteoarthritis assessed as paw withdrawal threshold in late phase at 7 ug administered as intrathecal injection measured after 60 to 90 mins by Von Frey test (reference value: 43 +/- 3.4 g); type: ADME, organism-based; details: in vivo, icv_or_intrathecal
Rattus norvegicus [29] = assay: Effect on nociception of the contralateral paw in rat model of sodium iodoacetate-induced osteoarthritis assessed as paw withdrawal threshold in early phase at 7 ug administered as intrathecal injection measured up to 45 mins by Von Frey test (reference value: 44 +/- 2.4 g); type: ADME, organism-based; details: in vivo, icv_or_intrathecal, 0.75 h
Mu-type opioid receptor [30] = target: T4, Mu-type opioid receptor; assay: Agonist activity at MOR in Wistar rat brain membranes after 60 mins by [35S]-GTPgammaS binding assay; type: functional, cell membranes
Rattus norvegicus [31] = assay: Antiallodynic activity in sodium iodoacetate-induced rat model of osteoarthritis assessed as increase in maximum effect in early phase at 7 ug administered as intrathecal injection measured up to 45 mins by Von Frey test; type: functional, organism-based
Rattus norvegicus [32] = assay: Antiallodynic activity in sodium iodoacetate-induced rat model of osteoarthritis assessed as reduction in maximum effect in late phase at 20 ug administered as intrathecal injection measured up to 60 to 90 mins by Von Frey test; type: functional, organism-based

Sequence of Delta-type opioid receptor (P33533 whole entry): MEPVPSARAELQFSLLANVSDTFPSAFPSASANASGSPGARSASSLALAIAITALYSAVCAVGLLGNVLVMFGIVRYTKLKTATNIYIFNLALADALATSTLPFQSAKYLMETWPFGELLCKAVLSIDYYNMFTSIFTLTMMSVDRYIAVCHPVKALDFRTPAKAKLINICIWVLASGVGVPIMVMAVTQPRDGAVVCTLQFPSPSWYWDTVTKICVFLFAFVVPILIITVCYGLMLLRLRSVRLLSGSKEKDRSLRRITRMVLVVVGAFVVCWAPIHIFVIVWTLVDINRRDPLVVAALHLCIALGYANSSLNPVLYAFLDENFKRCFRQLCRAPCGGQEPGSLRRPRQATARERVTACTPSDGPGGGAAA
T1 sequence (P20272 whole entry, looked up, one chain of several): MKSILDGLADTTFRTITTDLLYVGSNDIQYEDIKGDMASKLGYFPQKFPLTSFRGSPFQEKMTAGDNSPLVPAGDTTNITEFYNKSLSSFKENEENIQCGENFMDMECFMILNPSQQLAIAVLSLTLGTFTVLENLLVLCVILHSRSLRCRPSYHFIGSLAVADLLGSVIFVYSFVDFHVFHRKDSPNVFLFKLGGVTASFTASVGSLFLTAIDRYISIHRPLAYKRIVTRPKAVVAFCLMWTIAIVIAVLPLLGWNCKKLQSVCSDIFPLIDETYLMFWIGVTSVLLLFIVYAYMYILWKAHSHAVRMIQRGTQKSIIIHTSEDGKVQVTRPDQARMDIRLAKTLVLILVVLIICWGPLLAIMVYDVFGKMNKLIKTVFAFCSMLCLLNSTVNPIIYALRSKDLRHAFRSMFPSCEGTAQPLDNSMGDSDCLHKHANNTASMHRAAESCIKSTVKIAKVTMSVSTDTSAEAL
Sequence of Kappa-type opioid receptor (P41144 whole entry): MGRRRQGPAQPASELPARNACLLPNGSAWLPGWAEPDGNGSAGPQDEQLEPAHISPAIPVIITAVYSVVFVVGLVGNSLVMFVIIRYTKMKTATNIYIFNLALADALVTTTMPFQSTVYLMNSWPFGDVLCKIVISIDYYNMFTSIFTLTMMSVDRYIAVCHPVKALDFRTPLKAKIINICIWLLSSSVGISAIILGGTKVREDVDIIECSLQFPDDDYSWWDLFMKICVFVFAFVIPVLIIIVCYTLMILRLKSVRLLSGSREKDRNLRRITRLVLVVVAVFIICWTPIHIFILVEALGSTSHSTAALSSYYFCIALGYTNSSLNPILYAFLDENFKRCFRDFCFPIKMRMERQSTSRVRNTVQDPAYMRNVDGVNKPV
T4 sequence (P33535 whole entry): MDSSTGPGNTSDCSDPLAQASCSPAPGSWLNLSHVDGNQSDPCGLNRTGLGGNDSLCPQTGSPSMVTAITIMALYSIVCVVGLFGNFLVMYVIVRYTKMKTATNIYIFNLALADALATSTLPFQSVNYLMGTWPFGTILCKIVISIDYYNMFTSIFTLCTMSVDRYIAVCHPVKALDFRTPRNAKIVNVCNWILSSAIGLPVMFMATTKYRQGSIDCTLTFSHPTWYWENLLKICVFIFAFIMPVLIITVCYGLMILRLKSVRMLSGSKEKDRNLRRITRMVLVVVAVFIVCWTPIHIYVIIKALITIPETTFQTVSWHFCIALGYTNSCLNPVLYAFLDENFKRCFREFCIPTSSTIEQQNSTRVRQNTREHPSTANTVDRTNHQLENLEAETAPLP
Sequence of Cannabinoid receptor 1 (P20272 whole entry): as the sequence (P20272 whole entry, looked up, one chain of several) above
Sequence of Cannabinoid receptor 1 (Rattus norvegicus) (P20272 whole entry): as the sequence (P20272 whole entry, looked up, one chain of several) above
Sequence of Mu-type opioid receptor (Rattus norvegicus) (P33535 whole entry): as the sequence (P33535 whole entry) above

SMILES	Ki (Cannabinoid receptor [2]) [nM]	Emax (Rattus norvegicus [5]) [%]	EC50 [10] [nM]	Ki (Cannabinoid receptor [12]) [nM]	Ki (Mu-type opioid receptor [13]) [nM]	Activity (Rattus norvegicus [16]) [g]	Ki [17] [nM]	Activity (Rattus norvegicus [19])	Ki [20] [nM]	Activity (Rattus norvegicus [21]) [g]	Emax [22] [%]	EC50 (Cannabinoid receptor 2) [nM]	EC50 (Cannabinoid receptor 1) [nM]	Activity (Mus musculus)	Emax (Rattus norvegicus [25]) [%]	Emax (Rattus norvegicus [26]) [%]	Emax [27] [%]	also measured
COc1ccc(C(=O)c2c(C)n(CCN3CCOCC3)c3cc(I)ccc23)cc1	27																	Emax [1]: 100%; Activity [3]: 70%
CCCCCn1cc(C(=O)c2cccc3ccccc23)c2ccccc21	3.4	163	69	2.9	> 10000	42	> 10000	Active	> 10000	41								EC50 (Cannabinoid receptor [4]): 36 nM; Kdiss [6]: 0.00175 s⁻¹; Kd(app) (Cannabinoid receptor [7]): 6.5 nM; Emax [8]: 1120 fmol/mg; Activity [9]: 60%; Emax [11]: 167%; Kd (Cannabinoid receptor [14]): 3.4 nM; K [15]: 0.124 min⁻¹; Activity [18]: 65%
COc1ccc2c3c1O[C@H]1/C(=N\OCC(=O)NCCCCCCNC(=O)CCCCCn4cc(C(=O)c5cccc6ccccc56)c5ccccc54)CC[C@@]4(O)[C@@H](C2)N(C)CC[C@]314	34	147	215	12	18	47	172	Active	263	42	139	340	452	Active	100	146	122	Emax [23]: 112%; EC50 (Mu-type opioid receptor [24]): 397 nM
C[C@@H](NC(=O)[C@@H](N)Cc1ccc(O)cc1)C(=O)NCC(=O)N[C@@H](Cc1ccccc1)C(N)=O	> 10000	157	191	> 10000	0.8		173											Activity (Rattus norvegicus [28]): 40 g; Activity (Rattus norvegicus [29]): 43 g; EC50 (Mu-type opioid receptor [30]): 154 nM; Activity (Rattus norvegicus [31]): Active
COc1ccc2c3c1O[C@H]1C(=O)CC[C@@]4(O)[C@@H](C2)N(C)CC[C@]314 [OXYCODONE]						40		Active		43								Activity (Rattus norvegicus [32]): Active
C[C@@H](NC(=O)[C@@H](N)Cc1ccc(O)cc1)C(=O)NCC(=O)N[C@@H](Cc1ccccc1)C(=O)NCC(=O)NCCCCCn1cc(C(=O)c2cccc3ccccc23)c2ccccc21	251	160	114	317		35	63	Active	134	39	125	671	378	Active	100	161	148	

Reference: ChEMBL document CHEMBL4359826, “Preparation of bivalent agonists for targeting the mu opioid and cannabinoid receptors” (Eur J Med Chem, 2019)
